Rows were chosen to be rich in hits. Some 1.5% of all compounds tested hit in one or more screens of this group.
EBI2 block: antagonists of human EBI2 receptor. P32249. EBI2 beta-arrestin recruitment, luminescence, 7a,25-OHC stimulated. inhibition, % at 5 µM. hit rate 0.81% among 360,000; in the data active = inhibition above about 38%;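 note: enzyme fragment complementation signal reports receptor beta-arrestin coupling in cells; 0% = agonist plus DMSO wells and 100% = wells without agonist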
APJ agonist: activates the human apelin receptor APJ; P35414; CHO-K1 APJ PathHunter beta-arrestin, luminescence; 0% DMSO wells, 100% apelin; activation, % at 20 µM; hit rate 0.11% among 330,000; AID 2520;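 active = activation more than six SD over the plate average, tested at 20 µM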;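 note: 0% = DMSO alone and 100% = apelin-13 at 10 nM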
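Test system: CHO-K1 APJ beta-arrestin complementation cell line. Amount: cell density 1000 per well. Controls: DMSO negative, 10 nM Apelin-13 positive. Signal: luminescent beta-gal fragment complementation, chemiluminescent substrate. Read-out basis: agonist-driven arrestin binding to APJ. Timing: compound stimulation 90 min at 25 °C, detection 60 min.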
CXCR6 block: blocks human CXCR6 beta-arrestin recruitment; O00574; CHO-K1 PathHunter CXCR6 beta-arrestin, luminescence; inhibition, % at 20 µM; hit rate 0.36% among 360,000; AID 602244; in the data active = inhibition above about 34%, passing the limit was not always enough;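 note: antagonist mode with CXCL16 agonist at 10 nM final; 0% = 10 nM CXCL16 with DMSO and 100% = unstimulated wells without agonist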
APJ antagonist: APJ receptor antagonism | P35414 | CHO-K1 APJ beta-arrestin complementation, luminescence | inhibition, % at 20 µM | hit rate 0.32% among 330,000 | AID 2521;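 active = inhibition above about 40% at 20 µM, limit read from the data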;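 note: cells challenged with 10 nM apelin-13 agonist together with compound; plate controls were apelin-13 plus DMSO wells for no effect and DMSO wells lacking apelin-13 for full effect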
CCR6 antag: CCR6 (human) receptor antagonism. inhibition, % at 20 µM. P51684. CHO-K1 CCR6 PathHunter beta-arrestin, luminescence, CCL20-stimulated. hit rate 0.49% among 340,000;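 active = compounds whose inhibition of the agonist-driven luminescence signal at 20 µM reaches about 50%, limit read from the data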;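 note: cells stimulated with CCL20 at 14 nM final; plate controls were DMSO with CCL20 for no effect and DMSO without agonist for full effect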
Target sequence (P51684 whole entry, looked up): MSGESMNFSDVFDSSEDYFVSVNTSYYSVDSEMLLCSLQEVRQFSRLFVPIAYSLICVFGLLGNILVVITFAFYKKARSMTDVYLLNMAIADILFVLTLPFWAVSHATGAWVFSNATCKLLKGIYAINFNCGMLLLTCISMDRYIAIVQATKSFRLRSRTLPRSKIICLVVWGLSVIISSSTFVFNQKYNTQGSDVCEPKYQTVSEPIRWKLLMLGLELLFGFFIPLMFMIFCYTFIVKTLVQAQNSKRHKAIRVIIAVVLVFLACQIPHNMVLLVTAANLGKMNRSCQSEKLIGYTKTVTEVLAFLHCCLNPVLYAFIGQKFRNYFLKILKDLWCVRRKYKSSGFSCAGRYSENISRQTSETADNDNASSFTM
The depositor's hits bear a star; / = no result shown.

SMILES	EBI2 block	APJ agonist	CXCR6 block	APJ antagonist	CCR6 antag
C=CCNc1nc(NCCOC)c2sc(-c3ccccc3)cc2n1	25	/	10	/	/
Brc1ccc(N/N=C(/N=Nc2nn[nH]n2)c2ccccc2)cc1	5	-5	35	24	52*
CC(C)C[C@H](N)c1nnc(S(=O)(=O)Cc2ccc(F)cc2)o1	-9	-1	42*	14	35
Cc1ccc(C)c(N(CC(=O)NC2CCCCC2)C(=O)c2snc(C(N)=O)c2N)c1	5	-1	3	15	6
Cc1ccsc1C1Nc2ccc3ncccc3c2C2=C1C(=O)CCC2 (stereo not drawn)	70*	0	9	-33	1
c1ccc(NCCCNc2ccccc2)cc1	17	-1	0	-6	9
COc1ccc2cc3cc(C(=O)NCCCN4CCC(C)CC4)oc3nc2c1	1	3	2	5	18
CCCc1cc(=O)[nH]c(SCc2cc(=O)oc3cc(C)c(C(C)C)cc23)n1	-8	-2	0	11	26
CCOP(=O)(OCC)C(C#N)=C1SCN(c2ccc(Cl)cc2)CS1	2	-1	28	20	82*
Cc1cc(C)nc(SCC(=O)c2ccc(C)c(C)c2)n1	2	0	6	8	10
CC1=CC(=O)C(Sc2ccc(C)cc2)=CC1=O	35	/	92*	/	/
Cc1ccc(CCNC(=O)C2CC(=O)N(C3CCCCC3)C2)cc1 (stereo not drawn)	7	-5	7	-4	6
NS(=O)(=O)c1ccc(NC(=S)NCC2CCCO2)cc1 (stereo not drawn)	-6	-1	7	9	-7
CC(=O)Oc1oc(-c2ccccc2)nc1/C=N/c1ccccn1	-12	-3	21	26	51*
O=c1[nH]c(C2CCN(S(=O)(=O)Cc3ccccc3)CC2)nc2c1nnn2Cc1ccccc1Cl	11	0	2	-1	14
CCCn1c(CNc2ccccc2O)nc2ccccc21	-11	7	31	-56	62*
C/C(=N/Nc1cc(-c2ccccc2)nc(-c2ccccc2)n1)c1ccc(O)cc1	60*	-1	15	-18	-8
COc1ccc(N2C(=O)C(Cl)=C(Oc3cccc(OC)c3)C2=O)cc1	13	-2	32	3	97*
CC1=NNC(=O)/C1=C\c1cn(-c2ccccc2)nc1-c1ccccc1	63*	/	34	/	24
CCOC(=O)Cn1nc(-c2ccc(Cl)cc2)cc1N	-3	-3	-14	13	1
Cc1ccc(-c2oc3ccccc3c(=O)c2O)cc1	6	-6	52*	-12	43
CC(Sc1nc2ncc(Cl)cc2[nH]1)C(=O)NC1(C#N)CCCCC1 (stereo not drawn)	-16	-1	-2	12	4
C=CCn1c(SCc2c(C)noc2C)nc2ccccc2c1=O	5	-7	1	-20	8
C(=N\Nc1nc2ccccc2s1)/c1ccccn1	/	-2	/	34	77*
Cc1ccc2cc3c(N)c(C(=O)N4CC(=O)Nc5ccccc54)sc3nc2c1	/	-20	/	98*	/
SMILES	EBI2 block	APJ agonist	CXCR6 block	APJ antagonist	CCR6 antag
O=C(/C=C/c1ccc2ccccc2n1)N1CCN(c2ccccc2)CC1	2	-2	8	-8	9
CCOC(=O)CSC1=NC(=O)/C(=C/c2ccc(Br)cc2)S1	-3	-5	22	13	59*
CCN1/C(=C/C=C/c2oc3ccc(-c4ccccc4)cc3[n+]2CC)Oc2ccc(-c3ccccc3)cc21	-10	-1	22	11	60*
Cc1ccc(NC(=S)NNC(=S)Nc2cccc(C(F)(F)F)c2)cc1	28	0	12	-6	27
C=C1C(=O)OC2CC1C(OC(C)=O)CC(C)=CCCC(C)=CCCC2(C)O (stereo not drawn)	51*	/	-5	/	/
Cc1nn(Cc2noc(C(=O)NCCCn3ccnc3)n2)c(C)c1Br	0	2	-1	-11	-6
C=C1CC2(OC1=O)c1ccccc1CCc1ccccc12	30	/	45*	/	68*
Cc1ccc(C(=O)c2cnc3cc4c(cc3c2S(=O)(=O)c2ccccc2)OCCO4)cc1	18	-2	11	16	7
N#Cc1ccc(Nc2nc(-c3ccccc3)cs2)cc1	27	/	-15	/	/
CCCCC(CC)CN=C(N)NC(N)=NCCCCCCN=C(N)NC(N)=NCC(CC)CCCC (stereo not drawn)	0	-7	90*	23	79*
CCNc1c(C(=O)O)ccc2c1C(=O)c1ccccc1C2=O	-7	-3	7	19	11
CCOc1ccc2nc(COC(=O)c3ccco3)c(C(C)=O)[n+]([O-])c2c1	1	0	-14	7	-8
COc1cc(C2Nc3ccc4ncccc4c3C3=C2C(=O)CCC3)cc(OC)c1OC (stereo not drawn)	7	-2	-14	-4	7
CCc1ccc(NC(=O)C2CCN(S(=O)(=O)c3ccc4c(c3)N(C(C)=O)CCO4)CC2)cc1	6	-7	2	21	11
CCOC(=O)CSC1=NC(=O)/C(=C\c2ccc(OC(C)=O)cc2)S1	-15	-4	30	33	78*
COc1ccc2c(c1)c(=O)oc1c(C)c(OCc3cc(C(=O)O)oc3C)ccc12	-1	-1	1	-3	56*
CC(C)c1ccc(O)c(NC(=S)NC(=O)c2ccc3c(c2)OCO3)c1	8	-10	45*	13	/
COc1ccc(NC(=O)COC(=O)c2cc([N+](=O)[O-])ccc2N2CCOCC2)cc1	1	9	10	3	113*
Cc1ccc(C(=O)N/C(=C\c2ccc(-c3ccc(Br)cc3)o2)C(=O)NCCCN(C)C)cc1	-16	-1	12	18	70*
Cc1ccc(-c2cc(-c3ccccc3)c(C#N)c(N)n2)o1	-5	-6	1	0	78*
Cc1cc2oc(=O)cc(Cn3ncc(Cl)c(Cl)c3=O)c2cc1Cl	50*	-1	31	24	20
O=[N+]([O-])c1cccc(C=NNc2ccccc2)c1	-2	/	6	/	25
COC(=O)c1ccc(-c2ccc(OC)c([C@H]3[C@H]4C=CC[C@@H](C)[C@@H]4C(=O)N3Cc3ccccc3)c2)cc1	22	-6	16	10	19
CC1=CN2C(=N)/C(=C/c3ccc(Sc4ccc(Cl)cc4)o3)C(=O)N=C2S1	3	-3	19	20	52*
Cc1ccc(C(=O)NC(=S)Nc2cccc3nsnc23)cc1	2	-3	12	9	45
O=C(c1ccc2c(c1)OCO2)N1CCN(c2ccc(C(F)(F)F)cn2)CC1	-7	-2	-4	-6	11
CCN(CC)c1ccc(N=Nc2nn(C)c(C)c2[N+](=O)[O-])cc1	20	-7	39	55*	64*
O=C(CNc1ccc(Cl)cc1)c1ccc(Br)cc1	32	-12	38	83*	62*
